Results taken from ChEMBL document CHEMBL4765302, “Design, synthesis and biological evaluation of novel histone deacetylase1/2 (HDAC1/2) and cyclin-dependent Kinase2 (CDK2) dual inhibitors against malignant cancer” (Eur J Med Chem, 2020).
The source made the active and inactive calls. The calls are words filed in the database; no cut-off is given here.

How the values were obtained:
A-375 [1] = assay: Induction of apoptosis in human A-375 cells assessed as early apoptotic cells at 2 uM incubated for 48 hrs by annexin V-FITC and PI staining based flow cytometry (reference value: 1.34 %); assay type: functional
HCT-116 [2] = assay: Antiproliferative activity against human HCT-116 cells assessed as reduction in cell growth at 2 uM incubated for 72 hrs by CCK-8 assay relative to control; assay type: functional
NCI-H460 [3] = assay: Antiproliferative activity against human H460 cells assessed as reduction in cell growth at 8 uM incubated for 72 hrs by CCK-8 assay relative to control; assay type: functional
Histone deacetylase 1 = Histone deacetylase 1 (Homo sapiens, UniProt Q13547); assay: Inhibition of recombinant human HDAC1 at 10 uM using SIRT1 as substrate incubated for 10 mins followed by substrate addition and measured after 30 mins by fluorescence based assay relative to control; settings: time 40.0 min
How it was run: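 Enzyme inhibition of HDAC1 measured at a single concentration of 10 µM, tested alongside the cell-growth screen.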

NCI-H460 [4] = assay: Antiproliferative activity against human NCI-H460 cells assessed as reduction in cell growth incubated for 72 hrs by CCK-8 assay; assay type: functional, cell-based; settings: NCI-H460, 72 h
How it was run: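 IC50 by CCK-8 assay across five solid-tumour lines (HCT116, HepG2, H460, HeLa, A375). Run only for compounds chosen after the single-concentration screen, with CS055 and roscovitine as references.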

Histone deacetylase 2 = Histone deacetylase 2 (Homo sapiens, UniProt Q92769); assay: Potency index, ratio of IC50 of CS055 to IC50 of compound for inhibition of recombinant human HDAC2 using FLUOR-DE-LYS-Green as substrate incubated for 10 mins followed by substrate addition and measured after 30 mins by fluorescence based assay
HepG2 = assay: Cytotoxicity against human HepG2 cells assessed as effect on cell morphology at 0.5 to 8 micromol incubated for 48 hrs by microscopic analysis; assay type: functional, cell-based; settings: dose 0.5-8 µmol
How it was run: (§1)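 Five cancer cell lines treated with compound or DMSO (0.1 %) for 48 h. Morphology inspected by light microscopy at 10× objective.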

HeLa [5] = assay: Cytotoxicity against human HeLa cells assessed as effect on cell morphology at 0.5 to 8 micromol incubated for 48 hrs by microscopic analysis; assay type: functional, cell-based; settings: dose 0.5-8 µmol; how it was run: as §1
HCT-116 [6] = assay: Induction of cell cycle arrest in human HCT-116 cells assessed as reduction in G0/G1 phase at 0.5 to 2 uM incubated for 24 hrs by PI staining based flow cytometry; assay type: functional; settings: dose 0.5-2 µM
How it was run: (§2)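 Treatment at 2, 1 and 0.5 μM for 24 h, alongside CS055 and roscovitine, against a DMSO (0.1 %) blank. Cells then stained with propidium iodide and analyzed by flow cytometry.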

HeLa [7] = assay: Induction of cell cycle arrest in human HeLa cells assessed as reduction in G0/G1 phase at 0.5 to 2 uM incubated for 24 hrs by PI staining based flow cytometry; assay type: functional; settings: dose 0.5-2 µM; how it was run: as §2
A-375 [8] = assay: Induction of cell cycle arrest in human A-375 cells assessed as G2/M phase at 0.5 uM incubated for 24 hrs by PI staining based flow cytometry (reference value: 13.7 %); assay type: functional; how it was run: as §2
A-375 [9] = assay: Induction of apoptosis in human A-375 cells assessed as early apoptotic cells at 1 uM incubated for 48 hrs by annexin V-FITC and PI staining based flow cytometry (reference value: 1.34 %); assay type: functional
A-375 [10] = assay: Induction of apoptosis in human A-375 cells assessed as viable cells at 0.5 uM incubated for 48 hrs by annexin V-FITC and PI staining based flow cytometry (reference value: 96.3 %); assay type: functional; settings: read-out: Activity
A-375 [11] = assay: Induction of apoptosis in human A-375 cells assessed as early apoptotic cells at 0.5 uM incubated for 48 hrs by annexin V-FITC and PI staining based flow cytometry (reference value: 1.34 %); assay type: functional
HCT-116 [12] = assay: Induction of apoptosis in human HCT-116 cells assessed as viable cells at 2 uM incubated for 48 hrs by annexin V-FITC and PI staining based flow cytometry (reference value: 93.9 %); assay type: functional; settings: read-out: Activity
HCT-116 [13] = assay: Induction of apoptosis in human HCT-116 cells assessed as late apoptotic cells at 2 uM incubated for 48 hrs by annexin V-FITC and PI staining based flow cytometry (reference value: 1.88 %); assay type: functional
HCT-116 [14] = assay: Induction of apoptosis in human HCT-116 cells assessed as early apoptotic cells at 1 uM incubated for 48 hrs by annexin V-FITC and PI staining based flow cytometry (reference value: 4.14 %); assay type: functional
HCT-116 [15] = assay: Induction of apoptosis in human HCT-116 cells assessed as late apoptotic cells at 0.5 uM incubated for 48 hrs by annexin V-FITC and PI staining based flow cytometry (reference value: 1.88 %); assay type: functional
NCI-H460 [16] = assay: Induction of apoptosis in human NCI-H460 cells assessed as early apoptotic cells at 2 uM incubated for 48 hrs by annexin V-FITC and PI staining based flow cytometry (reference value: 2.88 %); assay type: functional
NCI-H460 [17] = assay: Induction of apoptosis in human NCI-H460 cells assessed as necrotic cells at 2 uM incubated for 48 hrs by annexin V-FITC and PI staining based flow cytometry (reference value: 0.632 %); assay type: functional
[18] = AUC (0 to t) in ICR mouse at 4 mg/kg, iv measured upto 24 hrs by LC-MS/MS analysis; assay type: ADME, organism-based; design: route intravenous, dose 4 mg/kg, time <=24; settings: in vivo
How it was run: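 Male ICR mice (N=9). Single dose, either 4 mg/kg intravenous or 20 mg/kg intraperitoneal. Parameters derived: T1/2, Tmax, Cmax, AUC0-t, MRT0-t and CL, with F for the intraperitoneal arm.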

[19] = Toxicity in Balb/c mouse xenografted with human HCT-116 cells assessed as reduction in body weight at 25 to 100 mg/kg, ip administered for 21 days and measured on day 21; assay type: organism-based; settings: in vivo, 504 h, dose 25-100 mg/kg, time 21 day
How it was run: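 BALB/c nude mice bearing HCT116 xenografts were dosed once daily by intraperitoneal injection at 25, 50 or 100 mg/kg for 21 days, starting when tumours reached 100-300 mm³. Body weight was tracked over the dosing period and compared with the blank group.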

HCT-116 [20] = assay: Antitumor activity against human HCT-116 cells xenografted in Balb/c mouse assessed as tumor growth inhibition at 100 mg/kg, ip administered for 21 days and measured on day 21 relative to control; assay type: functional; settings: HCT-116, ip, 504 h, time 21 day, read-out: GI
How it was run: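 HCT116 xenografts in BALB/c nude mice. Dosing started when tumours reached 100–300 mm³: intraperitoneal injection once daily for 21 days at 25, 50 or 100 mg/kg, versus blank. Body weight monitored. Tumour growth inhibition computed against blank.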

HCT-116 [21] = assay: Induction of apoptosis in human HCT-116 cells assessed as apoptosis rate at 2 uM incubated for 48 hrs by annexin V-FITC and PI staining based flow cytometry relative to control; assay type: functional
[22] = Half life in ICR mouse at 20 mg/kg, ip measured upto 24 hrs by LC-MS/MS analysis; settings: in vivo
[23] = AUC (0 to t) in ICR mouse at 20 mg/kg, ip measured upto 24 hrs by LC-MS/MS analysis; settings: in vivo
[24] = MRT (0 to t) in ICR mouse at 20 mg/kg, ip measured upto 24 hrs by LC-MS/MS analysis; settings: in vivo

Histone deacetylase 2, sequence (Q92769 whole entry): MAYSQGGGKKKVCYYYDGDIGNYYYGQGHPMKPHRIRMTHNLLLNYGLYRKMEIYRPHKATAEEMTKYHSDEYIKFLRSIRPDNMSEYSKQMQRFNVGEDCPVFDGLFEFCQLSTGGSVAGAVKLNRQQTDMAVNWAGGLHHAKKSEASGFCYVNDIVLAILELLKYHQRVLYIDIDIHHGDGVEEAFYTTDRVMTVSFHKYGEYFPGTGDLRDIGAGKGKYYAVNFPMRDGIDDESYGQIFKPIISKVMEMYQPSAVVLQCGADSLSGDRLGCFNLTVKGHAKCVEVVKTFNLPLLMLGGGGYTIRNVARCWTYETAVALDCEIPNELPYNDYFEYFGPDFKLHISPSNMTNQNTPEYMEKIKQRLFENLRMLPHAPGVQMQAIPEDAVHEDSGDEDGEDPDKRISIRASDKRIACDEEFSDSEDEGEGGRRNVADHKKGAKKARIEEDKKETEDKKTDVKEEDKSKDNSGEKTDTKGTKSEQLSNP
Histone deacetylase 1, sequence (Q13547 whole entry): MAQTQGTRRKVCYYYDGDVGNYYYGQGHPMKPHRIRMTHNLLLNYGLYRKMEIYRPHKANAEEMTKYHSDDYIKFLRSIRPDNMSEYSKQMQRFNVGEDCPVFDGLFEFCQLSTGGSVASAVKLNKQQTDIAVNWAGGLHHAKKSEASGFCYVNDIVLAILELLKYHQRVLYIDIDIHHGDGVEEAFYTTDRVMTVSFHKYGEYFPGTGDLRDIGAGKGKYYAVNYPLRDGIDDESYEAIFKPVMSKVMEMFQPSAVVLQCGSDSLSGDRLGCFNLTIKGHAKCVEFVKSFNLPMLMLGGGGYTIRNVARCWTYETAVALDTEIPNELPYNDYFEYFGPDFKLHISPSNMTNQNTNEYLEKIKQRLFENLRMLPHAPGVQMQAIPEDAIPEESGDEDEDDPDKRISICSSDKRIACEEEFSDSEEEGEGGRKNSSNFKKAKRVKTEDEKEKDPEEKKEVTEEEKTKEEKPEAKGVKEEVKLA

Work on `Cc1ccc(Nc2nc(Cl)nc3c2ncn3Cc2ccc(C(=O)Nc3ccccc3N)cc2)cc1` yielded an Activity (A-375 [1]) of 7.19%, an inhibition at 2 µM (HCT-116 [2]) of 76.3% and an inhibition at 8 µM (NCI-H460 [3]) of 82.5%. For the same compound, the inhibition (Histone deacetylase 1) was 88.7%, the IC50 (NCI-H460 [4]) was 1590 nM and the Ratio IC50 (Histone deacetylase 2) was 2. The Activity (HepG2) was “Active”, the Activity (HeLa [5]) was “Active” and the Activity (HCT-116 [6]) was “Active”. The Activity (HeLa [7]) was “Active”, the Activity (A-375 [8]) was 57.03% and the Activity (A-375 [9]) was 8%. It also gave a viability at 0.5 µM (A-375 [10]) of 16.4%, an Activity (A-375 [11]) of 10.6% and a viability at 2 µM (HCT-116 [12]) of 9.72%. It also gave an Activity (HCT-116 [13]) of 13.4%, an Activity (HCT-116 [14]) of 72.1% and an Activity (HCT-116 [15]) of 16.6%. The Activity (NCI-H460 [16]) was 12%, the Activity (NCI-H460 [17]) was 9.03% and the AUC(0-t) at 24 h [18] was 2850 ng·h/mL. For the same compound, the Activity [19] was “Non-Toxic”, the inhibition in vivo at 100 mg/kg (HCT-116 [20]) was 44% and the Activity (HCT-116 [21]) was 89.6%. For the same compound, the half-life [22] was 2.84 h, the AUC(0-t) at 24 h [23] was 7240 ng·h/mL and the MRT last at 24 h [24] was 4.54 h.
